Data on six molecules can be found in ChEMBL document CHEMBL2407024, “Antimicrobial activity of imidazo[1,5-a]quinoxaline derivatives with pyridinium moiety” (Eur J Med Chem, 2013).

A value given as a limit tells only on which side of the number the result lay.

For data set [1], the system named is Candida albicans. In words: Fungicidal activity against Candida albicans 885-653 after 6 hrs. The class given is functional. Particulars: 885-653, 6 h. The gist of the method:
(§1)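 Tubes of test compound (5 to 500 per ml, 1 mL in nutrient agar) with fungi were incubated at 26 °C for 6 h. Inocula were then prepared in Sabouraud dextrose broth and incubated at 26 °C. The fungicidal concentration is the one giving total cell death.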

In data set [2] the test system is Trichophyton mentagrophytes. In words: Fungicidal activity against Trichophyton mentagrophytes after 6 hrs. The class given is functional. The gist of the method:
as §1

In data set [3] the test system is Aspergillus niger. In words: Fungicidal activity against Aspergillus niger BKMF-1119 after 6 hrs. The class given is functional. Particulars: BKMF-1119, 6 h. The procedure, abridged: as §1
The test system of data set [4] is Pseudomonas aeruginosa. Description: Bactericidal activity against Pseudomonas aeruginosa 9027 after 4 hrs. The data set is classed as functional. Particulars: Pseudomonas aeruginosa, 9027, 4 h. The procedure, abridged: (§2)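 Tubes contained 1 mL test compound in nutrient agar, 5 to 500 per ml. Bacteria in normal saline broth (3 × 10⁵ cfu/ml, 1 mL) were added and held 4 h, then transferred onto meal-peptone agar plates and incubated at 37 °C. MBC is the dilution giving total cell death.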

Data set [5] relates to Escherichia coli. Description: Bactericidal activity against Escherichia coli F-50 after 4 hrs. The data set is classed as functional. Particulars: F-50, 4 h. The procedure, abridged:
as §2

The test system of data set [6] is Bacillus cereus. Description: Bactericidal activity against Bacillus cereus 8035 after 4 hrs. The class given is functional. Particulars: Bacillus cereus, 8035, 4 h. The procedure, abridged: as §2
Data set [7] concerns Staphylococcus aureus. In words: Bactericidal activity against Staphylococcus aureus 209p after 4 hrs. The class given is functional. The gist of the method: as §2
The test system of data set [8] is Candida albicans. In words: Antifungal activity against Candida albicans 885-653 measured every 24 hrs for 14 days by conventional dilution method. The class given is functional. The gist of the method:
(§3)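 Dilution assay in Sabouraud dextrose broth, inoculum 2 × 10^3–4 cfu/ml. MIC is the lowest concentration with no visible growth after 14 days of incubation. Run alongside a positive growth control and standard drug controls. Tests in duplicate, repeated twice.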

For data set [9], the system named is Trichophyton mentagrophytes. Description: Antifungal activity against Trichophyton mentagrophytes measured every 24 hrs for 14 days by conventional dilution method. The data set is classed as functional. The procedure, abridged:
as §3

The test system of data set [10] is Aspergillus niger. In words: Antifungal activity against Aspergillus niger BKMF-1119 measured every 24 hrs for 14 days by conventional dilution method. The class given is functional. The procedure, abridged: as §3
For data set [11], the system named is Escherichia coli. Description: Antibacterial activity against Escherichia coli F-50 measured every 24 hrs for 5 days by conventional dilution method. The class given is functional. The procedure, abridged:
(§4)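 Broth dilution in nutrient broth, inoculum 3 × 10⁵ cfu/ml. MIC is the lowest concentration showing no growth, read visually every 24 h over 5 days. Run alongside a positive growth control and standard drug controls. Tests in duplicate, repeated twice.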

For data set [12], the system named is Bacillus cereus. Description: Antibacterial activity against Bacillus cereus 8035 measured every 24 hrs for 5 days by conventional dilution method. The class given is functional. The procedure, abridged: as §4
Data set [13] relates to Staphylococcus aureus. In words: Antibacterial activity against Staphylococcus aureus 209p measured every 24 hrs for 5 days by conventional dilution method. The data set is classed as functional. The procedure, abridged:
as §4

Data set [14] concerns Pseudomonas aeruginosa. Description: Antibacterial activity against Pseudomonas aeruginosa 9027 measured every 24 hrs for 5 days by conventional dilution method. The data set is classed as functional. The gist of the method: as §4
Data set [15] in a line: Acute toxicity in ip dosed mouse. The data set is classed as organism-based. Particulars: in vivo. The procedure, abridged:
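Mice; each compound given at 5 dose levels, 10 animals per dose (n = 50 per compound). Animals observed for 72 h; toxicity expressed as average lethal dose (LD50) calculated from mortality across dose groups.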

One may read the MFC as the smallest concentration meeting the test's criterion for killing the fungus. Read a high MFC as less potent killing. As a reminder, the MBC is the smallest concentration meeting the test's criterion for killing. The low end stands for more potent killing, the high end for less potent killing. For orientation: MIC means the lowest concentration that inhibits growth of the organism. Lower therefore signals inhibition by little substance. On to `CCCCCCCCCn1c(=O)c2c(-c3ccccc3)nc(-c3ccc[n+](Cc4ccccc4)c3)n2c2ccccc21.[Cl-]`, for which the MFC in the data set on Candida albicans [1] is 500 µg/mL; in data set [2] it was over 500 µg/mL; in the data set with Aspergillus niger [3], over 500 µg/mL. In addition, the minimal bactericidal concentration (MBC) in the data set on Pseudomonas aeruginosa [4] was over 500 µg/mL; in the data set on Escherichia coli [5], over 500 µg/mL; against Bacillus cereus [6], over 500 µg/mL; against Staphylococcus aureus [7] it was 50 µg/mL. Further, the MIC in the data set on Candida albicans [8] was 3.9 µg/mL; in data set [9] it was 500 µg/mL; in the data set with Aspergillus niger [10], over 500 µg/mL; with Escherichia coli [11], over 500 µg/mL; in the data set on Bacillus cereus [12], 12.5 µg/mL; in the data set with Staphylococcus aureus [13], 1.95 µg/mL. The MIC in the data set on Pseudomonas aeruginosa [14] is over 500 µg/mL.

As to `CCCCCCCCCn1c(=O)c2c(-c3ccccc3)nc(-c3ccc[n+](CCCCCCCCC)c3)n2c2ccccc21.[Br-]`, the MFC is 500 µg/mL against Candida albicans [1], over 500 µg/mL in [2] and over 500 µg/mL with Aspergillus niger [3]. Further, the MBC was over 500 µg/mL in the data set on Pseudomonas aeruginosa [4], over 500 µg/mL in the data set with Escherichia coli [5], 500 µg/mL against Bacillus cereus [6] and 50 µg/mL in the data set with Staphylococcus aureus [7]. Moreover, the MIC against Candida albicans [8] is 50 µg/mL; in [9], 500 µg/mL; against Aspergillus niger [10], over 500 µg/mL; against Escherichia coli [11], over 500 µg/mL; in the data set with Bacillus cereus [12], 6.3 µg/mL; with Staphylococcus aureus [13], 1.5 µg/mL. Besides, the MIC in the data set with Pseudomonas aeruginosa [14] is over 500 µg/mL.

In the case of `CCCCCCCCCn1c(=O)c2c(-c3ccccc3)nc(-c3ccc[n+](CCCCCCCCC)c3)n2c2ccccc21.[I-]`, the MFC (against Candida albicans [1]; in data set [2]; against Aspergillus niger [3]) was over 500 µg/mL in each case. Further, the MBC in the data set on Pseudomonas aeruginosa [4] is over 500 µg/mL; with Escherichia coli [5] it was over 500 µg/mL; in the data set on Bacillus cereus [6], over 500 µg/mL; against Staphylococcus aureus [7], 500 µg/mL. The MIC against Candida albicans [8] is over 500 µg/mL; in data set [9], over 500 µg/mL; against Aspergillus niger [10], over 500 µg/mL; against Escherichia coli [11], over 500 µg/mL; against Bacillus cereus [12], 7.8 µg/mL; against Staphylococcus aureus [13], 7.8 µg/mL. In the data set on Pseudomonas aeruginosa [14], the MIC was over 500 µg/mL.

In general, LD50 refers to the dose at which mortality reaches 50%. Low values mean a more toxic substance, high ones a less toxic substance. As to `CCCCCCCCC[n+]1cccc(-c2nc(-c3ccccc3)c3c(=O)n(CCCCCC)c4ccccc4n23)c1.[Br-]`, in [15], the LD50 is 120 mg/kg. The MFC with Candida albicans [1] was 50 µg/mL; in data set [2] it was 250 µg/mL; against Aspergillus niger [3] it was over 500 µg/mL. In addition, the MBC is over 500 µg/mL in the data set with Pseudomonas aeruginosa [4], 500 µg/mL against Escherichia coli [5], 50 µg/mL against Bacillus cereus [6] and 5 µg/mL in the data set with Staphylococcus aureus [7]. In addition, the MIC in the data set on Candida albicans [8] was 0.97 µg/mL; in [9], 250 µg/mL; with Aspergillus niger [10], over 500 µg/mL; in the data set with Escherichia coli [11], 500 µg/mL; against Bacillus cereus [12] it was 0.97 µg/mL; with Staphylococcus aureus [13], 0.97 µg/mL. The same molecule returned an MIC in the data set with Pseudomonas aeruginosa [14] of over 500 µg/mL.

With `CCCCCCn1c(=O)c2c(-c3ccccc3)nc(-c3ccc[n+](Cc4ccccc4)c3)n2c2ccccc21.[Cl-]`, the LD50 in [15] stood at 61.1 mg/kg. Also, the figures for the MFC (against Candida albicans [1]; in data set [2]; in the data set on Aspergillus niger [3]) were 500 µg/mL, over 500 µg/mL and over 500 µg/mL, respectively. The MBC in the data set with Pseudomonas aeruginosa [4] is over 500 µg/mL; in the data set on Escherichia coli [5] it was over 500 µg/mL; against Bacillus cereus [6], over 500 µg/mL; in the data set with Staphylococcus aureus [7], 50 µg/mL. Besides, the minimum inhibitory concentration (MIC) against Candida albicans [8] was 7.8 µg/mL; in data set [9], 500 µg/mL; in the data set on Aspergillus niger [10] it was over 500 µg/mL; against Escherichia coli [11] it was over 500 µg/mL; in the data set with Bacillus cereus [12], 6.3 µg/mL; against Staphylococcus aureus [13], 0.97 µg/mL. Also, the MIC with Pseudomonas aeruginosa [14] was over 500 µg/mL.

`CCCCCCCCC[n+]1cccc(-c2nc(-c3ccccc3)c3c(=O)n(CCCCCC)c4ccccc4n23)c1.[I-]`: the LD50 in [15] is 52.5 mg/kg. Moreover, the MFC is 500 µg/mL against Candida albicans [1], over 500 µg/mL in data set [2] and over 500 µg/mL in the data set with Aspergillus niger [3]. For the same molecule, the minimum bactericidal concentration (MBC) is over 500 µg/mL in the data set on Pseudomonas aeruginosa [4], over 500 µg/mL in the data set with Escherichia coli [5], 500 µg/mL with Bacillus cereus [6] and 5 µg/mL against Staphylococcus aureus [7]. Moreover, the MIC against Candida albicans [8] is 500 µg/mL; in data set [9], over 500 µg/mL; against Aspergillus niger [10], over 500 µg/mL; with Escherichia coli [11], over 500 µg/mL; in the data set with Bacillus cereus [12] it was 0.78 µg/mL; against Staphylococcus aureus [13], 0.78 µg/mL. Besides, in the data set with Pseudomonas aeruginosa [14], the minimum inhibitory concentration (MIC) is over 500 µg/mL.
